From ChEMBL document CHEMBL4038284, “Synthesis of novel quinoline-based 4,5-dihydro-1H-pyrazoles as potential anticancer, antifungal, antibacterial and antiprotozoal agents” (Eur J Med Chem, 2017)

Tests used:
Assay type in all cases: functional
T47D = assay: Growth inhibition of human T47D cells incubated for 48 hrs by sulforhodamine B assay
Outline: (§1)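 NCI-60 panel cells grown in RPMI-1640 with 5% FBS and 2 mM L-glutamine, preincubated 24 h at 37 °C/5% CO2. Time-zero plates were TCA-fixed at compound addition. DMSO stocks were diluted in medium and tested at five final concentrations (100, 10, 1.0, 0.1, 0.01 µM) for 48 h. Cells were TCA-fixed, stained with SRB and read at 515 nm. GI50 = 50% lower net protein increase versus control.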

OVCAR-4 = assay: Growth inhibition of human OVCAR4 cells incubated for 48 hrs by sulforhodamine B assay; details: OVCAR-4, 48 h
Outline: (§2)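 Five-dose NCI SRB assay at 100, 10, 1.0, 0.1 and 0.01 μM for 48 h at 37 °C, 5% CO2. Medium was RPMI-1640 with 5% FBS and 2 mM glutamine. Time-zero plates were TCA-fixed at compound addition, A515 read after SRB staining. GI50 was solved from [(Ti−Tz)/(C−Tz)]×100 = 50. Values beyond the tested range are given as > or <.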

SK-MEL-28 = assay: Growth inhibition of human SK-MEL-28 cells incubated for 48 hrs by sulforhodamine B assay; details: SK-MEL-28, 48 h; outline: as §1
Malme-3M = assay: Growth inhibition of human MALME-3M cells incubated for 48 hrs by sulforhodamine B assay; outline: as §2
IGROV-1 = assay: Growth inhibition of human IGROV1 cells incubated for 48 hrs by sulforhodamine B assay; details: IGROV-1, 48 h; for CC50: read-out: LC50 (the source's name)
Outline: (§3)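 NCI 60-line screen. Cells in RPMI-1640 with 5% FBS and 2 mM L-glutamine, preincubated 24 h, then time-zero plates TCA-fixed. Compounds from DMSO stocks given at five final concentrations (100, 10, 1.0, 0.1, 0.01 µM) for 48 h at 37 °C, 5% CO2. Cells fixed with 10% TCA, SRB-stained, read at 515 nm. GI50 is the concentration giving 50% lower net protein increase versus control.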

HCC 2998 = assay: Growth inhibition of human HCC2998 cells incubated for 48 hrs by sulforhodamine B assay; details: HCC 2998, 48 h; outline: as §3
UACC-62 = assay: Growth inhibition of human UACC62 cells incubated for 48 hrs by sulforhodamine B assay; details: UACC-62, 48 h; for CC50: read-out: LC50 (the source's name); outline: as §3
NCI-H322M = assay: Growth inhibition of human NCI-H322M cells incubated for 48 hrs by sulforhodamine B assay; outline: as §2
SK-MEL-5 = assay: Growth inhibition of human SK-MEL-5 cells incubated for 48 hrs by sulforhodamine B assay; details: SK-MEL-5, 48 h; for CC50: read-out: LC50 (the source's name); outline: as §3
CCRF-CEM = assay: Growth inhibition of human CCRF-CEM cells incubated for 48 hrs by sulforhodamine B assay; details: for CC50: read-out: LC50 (the source's name); outline: as §3
HL-60(TB) = assay: Growth inhibition of human HL-60(TB) cells incubated for 48 hrs by sulforhodamine B assay; details: HL-60, 48 h; outline: as §3
NCI-H226 = assay: Growth inhibition of human NCI-H226 cells incubated for 48 hrs by sulforhodamine B assay; details: NCI-H226, 48 h; for CC50: read-out: LC50 (the source's name); outline: as §3
OVCAR-8 = assay: Growth inhibition of human OVCAR8 cells incubated for 48 hrs by sulforhodamine B assay; details: OVCAR-8, 48 h; outline: as §2
KM12 = assay: Growth inhibition of human KM12 cells incubated for 48 hrs by sulforhodamine B assay; details: KM12, 48 h; outline: as §2
UO-31 = assay: Growth inhibition of human UO31 cells incubated for 48 hrs by sulforhodamine B assay; details: UO-31, 48 h; outline: as §1
TK-10 = assay: Growth inhibition of human TK10 cells incubated for 48 hrs by sulforhodamine B assay; details: TK-10, 48 h; for CC50: read-out: LC50 (the source's name); outline: as §3
SF-268 = assay: Growth inhibition of human SF268 cells incubated for 48 hrs by sulforhodamine B assay; details: SF-268, 48 h; outline: as §2
SF-539 = assay: Growth inhibition of human SF539 cells incubated for 48 hrs by sulforhodamine B assay; details: SF-539, 48 h; outline: as §1
SK-OV-3 = assay: Growth inhibition of human SKOV3 cells incubated for 48 hrs by sulforhodamine B assay; details: SK-OV-3, 48 h; for CC50: read-out: LC50 (the source's name); outline: as §3
HT-29 = assay: Growth inhibition of human HT-29 cells incubated for 48 hrs by sulforhodamine B assay; details: HT-29, 48 h; outline: as §2
RPMI-8226 = assay: Growth inhibition of human RPMI8226 cells incubated for 48 hrs by sulforhodamine B assay; details: RPMI-8226, 48 h; for CC50: read-out: LC50 (the source's name); outline: as §3
A498 = assay: Growth inhibition of human A498 cells incubated for 48 hrs by sulforhodamine B assay; details: A498, 48 h; for CC50: read-out: LC50 (the source's name); outline: as §3
DU-145 = assay: Growth inhibition of human DU145 cells incubated for 48 hrs by sulforhodamine B assay; details: DU-145, 48 h
Outline: (§4)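 NCI five-dose SRB assay (100, 10, 1.0, 0.1, 0.01 µM) with 48 h exposure in RPMI-1640 with 5% FBS and 2 mM L-glutamine. Cells fixed with TCA and stained with SRB, read at 515 nm. GI50 is the concentration where [(Ti−Tz)/(C−Tz)]×100 = 50.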

MDA-MB-231 = assay: Growth inhibition of human MDA-MB-231 cells incubated for 48 hrs by sulforhodamine B assay; details: MDA-MB-231, 48 h; outline: as §2
HCT-116 = assay: Growth inhibition of human HCT116 cells incubated for 48 hrs by sulforhodamine B assay; details: HCT-116, 48 h; outline: as §4
HOP-62 = assay: Growth inhibition of human HOP62 cells incubated for 48 hrs by sulforhodamine B assay; details: HOP-62, 48 h; outline: as §4
786-0 = assay: Growth inhibition of human 786-0 cells incubated for 48 hrs by sulforhodamine B assay; details: 786-0, 48 h; outline: as §4
U-251 = assay: Growth inhibition of human U251 cells incubated for 48 hrs by sulforhodamine B assay; details: U-251, 48 h; outline: as §1
K562 = assay: Growth inhibition of human K562 cells incubated for 48 hrs by sulforhodamine B assay; details: K562, 48 h; for CC50: read-out: LC50 (the source's name); outline: as §3
COLO 205 = assay: Growth inhibition of human COLO205 cells incubated for 48 hrs by sulforhodamine B assay; details: COLO 205, 48 h; outline: as §4
[1] = read-out: LC50 (the source's name)

Compound: COc1cccc2c1C(=O)c1c(O)c3c(c(O)c1C2=O)C[C@@](O)(C(=O)CO)C[C@@H]3O[C@H]1C[C@H](N)[C@H](O)[C@H](C)O1 [DOXORUBICIN]
- GI50 (T47D): 60 nM
- GI50 (OVCAR-4): 370 nM
- GI50 (SK-MEL-28): 210 nM
- GI50 (Malme-3M): 120 nM
- GI50 (IGROV-1): 170 nM
- CC50 (IGROV-1): 100000 nM
- GI50 (HCC 2998): 260 nM
- GI50 (UACC-62): 140 nM
- CC50 (UACC-62): 1310 nM
- GI50 (NCI-H322M): 540 nM
- GI50 (SK-MEL-5): 80 nM
- CC50 (SK-MEL-5): 490 nM
- GI50 (CCRF-CEM): 80 nM
- CC50 (CCRF-CEM): 100000 nM
- GI50 (HL-60(TB)): 120 nM
- GI50 (NCI-H226): 50 nM
- CC50 (NCI-H226): 6400 nM
- GI50 (OVCAR-8): 100 nM
- GI50 (KM12): 270 nM
- GI50 (UO-31): 490 nM
- GI50 (TK-10): 380 nM
- CC50 (TK-10): 90000 nM
- GI50 (SF-268): 100 nM
- GI50 (SF-539): 120 nM
- GI50 (SK-OV-3): 220 nM
- CC50 (SK-OV-3): 100000 nM
- GI50 (HT-29): 120 nM
- GI50 (RPMI-8226): 80 nM
- CC50 (RPMI-8226): 100000 nM
- GI50 (A498): 100 nM
- CC50 (A498): 1900 nM
- GI50 (DU-145): 110 nM
- CC50 (DU-145; [1]): 100000 nM
- GI50 (MDA-MB-231): 510 nM
- GI50 (HCT-116): 80 nM
- GI50 (HOP-62): 70 nM
- GI50 (786-0): 130 nM
- GI50 (U-251): 40 nM
- GI50 (K562): 190 nM
- CC50 (K562): 100000 nM
- GI50 (COLO 205): 180 nM

Compound: COc1cc(C(=O)/C=C/c2cccc(Nc3ccnc4cc(Cl)ccc34)c2)cc(OC)c1OC
- GI50 (T47D): 1220 nM
- CC50 (T47D; [1]): 8260 nM
- GI50 (OVCAR-4): 1260 nM
- CC50 (OVCAR-4; [1]): 5260 nM
- GI50 (SK-MEL-28): 1510 nM
- CC50 (SK-MEL-28; [1]): 5980 nM
- GI50 (Malme-3M): 1460 nM
- CC50 (Malme-3M; [1]): 7800 nM
- GI50 (IGROV-1): 1320 nM
- CC50 (IGROV-1): > 100000 nM
- GI50 (HCC 2998): 1720 nM
- CC50 (HCC 2998; [1]): 5990 nM
- GI50 (UACC-62): 1030 nM
- CC50 (UACC-62): 5400 nM
- GI50 (NCI-H322M): 1520 nM
- CC50 (NCI-H322M; [1]): 7080 nM
- GI50 (SK-MEL-5): 1380 nM
- CC50 (SK-MEL-5): 5180 nM
- GI50 (CCRF-CEM): 360 nM
- CC50 (CCRF-CEM): > 100000 nM
- GI50 (HL-60(TB)): 1820 nM
- CC50 (HL-60(TB); [1]): > 100000 nM
- GI50 (NCI-H226): 1270 nM
- CC50 (NCI-H226): 6850 nM
- GI50 (OVCAR-8): 520 nM
- LC50 (concentration causing 50% net cell kill) (OVCAR-8): 7070 nM
- GI50 (KM12): 440 nM
- GI50 (UO-31): 570 nM
- CC50 (UO-31; [1]): 4420 nM
- GI50 (TK-10): 1450 nM
- CC50 (TK-10): 6110 nM
- GI50 (SF-268): 1240 nM
- GI50 (SF-539): 1360 nM
- CC50 (SF-539; [1]): 5270 nM
- GI50 (SK-OV-3): 1940 nM
- CC50 (SK-OV-3): 2610 nM
- GI50 (HT-29): 320 nM
- LC50 (HT-29): 5510 nM
- GI50 (RPMI-8226): 310 nM
- CC50 (RPMI-8226): > 100000 nM
- GI50 (A498): 1540 nM
- CC50 (A498): > 100000 nM
- GI50 (DU-145): 1460 nM
- GI50 (MDA-MB-231): 1810 nM
- GI50 (HCT-116): 350 nM
- LC50 (concentration killing 50% of cells) (HCT-116): 3980 nM
- GI50 (HOP-62): 680 nM
- CC50 (HOP-62; [1]): 6060 nM
- GI50 (786-0): 560 nM
- LC50 (786-0): 4890 nM
- GI50 (U-251): 910 nM
- CC50 (U-251; [1]): 5190 nM
- GI50 (K562): 400 nM
- CC50 (K562): > 100000 nM
- GI50 (COLO 205): 1340 nM
- CC50 (COLO 205; [1]): > 100000 nM
